Assays:
[1] = test system: PC-3; test: Growth inhibition of human PC3 cells; assay type: functional
[2] = Cytotoxicity against human leukemia cells assessed as cell growth at 10 uM relative to control; assay type: functional; settings: read-out: Activity
Procedure, shortened: (§1)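 Single-concentration screen against a panel of human cancer cell lines. Each value is the mean percent growth across the cell lines of that tumour subpanel.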

[3] = test system: CCRF-CEM; test: Growth inhibition of human CCRF-CEM cells; assay type: functional
[4] = target: Chymotrypsinogen A (Bos taurus, UniProt P00766); test: Inhibition of bovine pancreatic alpha-chymotrypsin using Suc-Leu-Leu-Val-Tyr-AMC as substrate by fluorescence assay
Procedure, shortened: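 Enzyme incubated at 20 °C in 50 mM Tris pH 8.0, 100 mM NaCl, 5 mM EDTA, 7.5% DMSO with varied inhibitor concentrations. Substrate hydrolysis followed for 10 min. Ki from progress curves; mean of three determinations.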

[5] = target: T1, Proteasome Macropain subunit MB1 (Homo sapiens) (UniProt P28074); test: Inhibition of chymotrypsin-like activity of 20S proteasome in human erythrocytes using Suc-Leu-Leu-Val-Tyr-AMC as substrate at 20 uM by fluorescence assay relative to control
T1 sequence (whole entry): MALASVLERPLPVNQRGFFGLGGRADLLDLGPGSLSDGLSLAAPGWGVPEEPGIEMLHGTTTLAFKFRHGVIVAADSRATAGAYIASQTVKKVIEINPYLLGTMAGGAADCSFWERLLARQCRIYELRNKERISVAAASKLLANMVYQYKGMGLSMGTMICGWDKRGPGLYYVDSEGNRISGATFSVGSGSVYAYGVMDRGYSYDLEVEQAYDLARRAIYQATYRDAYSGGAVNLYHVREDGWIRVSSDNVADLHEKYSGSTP
Procedure, shortened: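 Single inhibitor concentration, equivalent DMSO as negative control. AMC fluorescence read at ex 380/em 460 nm; percent inhibition of ChT-L activity.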

[6] = test system: SK-OV-3; test: Growth inhibition of human SKOV3 cells; assay type: functional
[7] = test system: Malme-3M; test: Growth inhibition of human MALME-3M cells; assay type: functional
[8] = test system: A498; test: Growth inhibition of human A498 cells; assay type: functional
[9] = Growth inhibition of human RXF393 cells; assay type: functional
[10] = Growth inhibition of human OVCAR4 cells; assay type: functional
[11] = test system: SW-620; test: Growth inhibition of human SW620 cells; assay type: functional
[12] = test system: HT-29; test: Growth inhibition of human HT-29 cells; assay type: functional
[13] = test system: KM12; test: Growth inhibition of human KM12 cells; assay type: functional
[14] = test system: SNB-19; test: Growth inhibition of human SNB19 cells; assay type: functional
[15] = Growth inhibition of human BT549 cells; assay type: functional
[16] = Cytotoxicity against human melanoma cells assessed as cell growth at 10 uM relative to control; assay type: functional; settings: read-out: Activity; procedure, shortened: as §1
[17] = Growth inhibition of human HCC2998 cells; assay type: functional; settings: HCC 2998
[18] = test system: A549; test: Growth inhibition of human A549/ATCC cells; assay type: functional
[19] = Cytotoxicity against human renal cancer cells assessed as cell growth at 10 uM relative to control; assay type: functional; settings: Cancer cell lines, read-out: Activity; procedure, shortened: as §1
[20] = test system: NCI-H322M; test: Growth inhibition of human NCI-H322M cells; assay type: functional
[21] = Growth inhibition of human OVCAR8 cells; assay type: functional
[22] = test system: NCI-H460; test: Growth inhibition of human NCI-H460 cells; assay type: functional
[23] = test system: MDA-MB-468; test: Growth inhibition of human MDA-MB-468 cells; assay type: functional
[24] = test system: RPMI-8226; test: Growth inhibition of human RPMI8226 cells; assay type: functional
[25] = Growth inhibition of human UACC257 cells; assay type: functional
[26] = test system: MDA-MB-231; test: Growth inhibition of human MDA-MB-231 cells; assay type: functional
[27] = test system: SF-268; test: Growth inhibition of human SF268 cells; assay type: functional
[28] = Growth inhibition of human OVCAR5 cells; assay type: functional; settings: OVCAR-5
[29] = test system: U-251; test: Growth inhibition of human U251 cells; assay type: functional
[30] = Growth inhibition of human UO31 cells; assay type: functional; settings: UO-31
[31] = test system: MDA-MB-435; test: Growth inhibition of human MDA-MB-435 cells; assay type: functional
[32] = Cytotoxicity against human ovarian cancer cells assessed as cell growth at 10 uM relative to control; assay type: functional; settings: Cancer cell lines, read-out: Activity; procedure, shortened: as §1
[33] = test system: K562; test: Growth inhibition of human K562 cells; assay type: functional
[34] = test system: MCF7; test: Growth inhibition of human MCF7 cells; assay type: functional
[35] = read-out: LC50 (the source's name)

CC(C)C[C@H](NC(=O)CCn1ccc2ncccc2c1=O)B(O)O
GI50 [1]: 41.4 µM | TGI [1]: > 100 µM | CC50 [1, 35]: > 100 µM | growth at 10 µM [2]: 34.8% | GI50 [3]: 2.35 µM | TGI [3]: > 100 µM | CC50 [3, 35]: > 100 µM | Ki [4]: Not Active | inhibition [5]: > 40% | GI50 [6]: > 100 µM | LC50 [6]: > 100 µM | TGI [6]: > 100 µM | GI50 [7]: 5.12 µM | TGI [7]: 62.2 µM | CC50 [7, 35]: > 100 µM | GI50 [8]: 3.07 µM | LC50 [8]: > 100 µM | TGI [8]: 24.3 µM | GI50 ([9]; RXF 393): 3.29 µM | TGI ([9]; RXF 393): 14.3 µM | CC50 ([9]; RXF 393, read-out: LC50 (the source's name)): 54.2 µM | GI50 ([10]; OVCAR-4): 28.4 µM | TGI ([10]; OVCAR-4): > 100 µM | CC50 ([10]; OVCAR-4, read-out: LC50 (the source's name)): > 100 µM | GI50 [11]: 4.62 µM | LC50 [11]: > 100 µM | TGI [11]: > 100 µM | GI50 [12]: 6.77 µM | LC50 [12]: > 100 µM | TGI [12]: > 100 µM | GI50 [13]: 17 µM | LC50 [13]: > 100 µM | TGI [13]: 49.6 µM | GI50 [14]: 41.2 µM | TGI [14]: > 100 µM | CC50 [14, 35]: > 100 µM | GI50 ([15]; BT-549): 3.49 µM | TGI ([15]; BT-549): 12.5 µM | CC50 ([15]; BT-549, read-out: LC50 (the source's name)): > 100 µM | growth at 10 µM [16]: 60.4% | GI50 [17]: 13.6 µM | LC50 [17]: 90.2 µM | TGI [17]: 35 µM | GI50 [18]: 38 µM | TGI [18]: > 100 µM | CC50 [18, 35]: > 100 µM | growth at 10 µM [19]: 76.1% | GI50 [20]: > 100 µM | TGI [20]: > 100 µM | CC50 [20, 35]: > 100 µM | GI50 ([21]; OVCAR-8): 37.5 µM | TGI ([21]; OVCAR-8): > 100 µM | CC50 ([21]; OVCAR-8, read-out: LC50 (the source's name)): > 100 µM | GI50 [22]: 36.2 µM | LC50 [22]: > 100 µM | TGI [22]: > 100 µM | GI50 [23]: 2.04 µM | TGI [23]: 9.96 µM | CC50 [23, 35]: > 100 µM | GI50 [24]: 3.22 µM | TGI [24]: > 100 µM | CC50 [24, 35]: > 100 µM | GI50 ([25]; UACC-257): 10.1 µM | TGI ([25]; UACC-257): 47 µM | CC50 ([25]; UACC-257, read-out: LC50 (the source's name)): > 100 µM | GI50 [26]: 7.94 µM | TGI [26]: 32.5 µM | CC50 [26, 35]: > 100 µM | GI50 [27]: 14.7 µM | LC50 [27]: > 100 µM | TGI [27]: > 100 µM | GI50 [28]: 17.1 µM | LC50 [28]: > 100 µM | TGI [28]: > 100 µM | GI50 [29]: 33 µM | TGI [29]: > 100 µM | CC50 [29, 35]: > 100 µM | GI50 [30]: 19.4 µM | LC50 [30]: > 100 µM | TGI [30]: > 100 µM | GI50 [31]: 2.41 µM | TGI [31]: 7.02 µM | CC50 [31, 35]: 67.8 µM | growth at 10 µM [32]: 84.2% | GI50 [33]: 17.2 µM | TGI [33]: > 100 µM | CC50 [33, 35]: > 100 µM | GI50 [34]: 3.61 µM | TGI [34]: > 100 µM | CC50 [34, 35]: > 100 µM

— ChEMBL document CHEMBL3286129, “Optimization of peptidomimetic boronates bearing a P3 bicyclic scaffold as proteasome inhibitors” (Eur J Med Chem, 2014)
